How the values were obtained:
[1] = Apparent permeability across apical to basolateral side in MDCK cells at 10 uM by LC-MS/MS analysis; type: ADME, cell-based, Canis lupus familiaris; settings: dog
In short: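 Apparent permeability, Papp A-B, measured across MDCK cell monolayers. Mean of at least two runs.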

[2] = Oral bioavailability in NCR nude mouse at 5 mg/kg; type: ADME, organism-based; settings: in vivo
In short: (§1)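 Female NCR nude mice given a single 5 mg/kg IV or oral dose as a solution in 35:10:15:40 PEG400:EtOH:PG:H2O. Plasma concentration-time profiles were used to derive Cmax, Tmax, Vss, CL, half-life and bioavailability.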

[3] = Tmax in NCR nude mouse at 5 mg/kg, po; type: ADME, organism-based; parameters: dose 5 mg/kg, route oral; settings: in vivo; in short: as §1
[4] = Cmax in NCR nude mouse at 5 mg/kg, po; type: ADME, organism-based; parameters: dose 5 mg/kg, route oral; settings: in vivo; in short: as §1
[5] = Volume of distribution at steady state in NCR nude mouse at 5 mg/kg, iv; type: ADME, organism-based; parameters: dose 5 mg/kg, route intravenous; settings: in vivo, read-out: Vdss; in short: as §1

Compound | Papp A→B at 10 µM [1] | also measured
O=C(NCc1ccc(S(=O)(=O)c2ccccc2)cc1)N1Cc2ccncc2C1 | 8.3 ×10⁻⁶ cm/s | –
Cc1ccc(S(=O)(=O)c2ccc(CNC(=O)N3Cc4ccncc4C3)cc2)cn1 | 2.5 ×10⁻⁶ cm/s | bioavailability [2]: 20.3%; Tmax [3]: 15 min; Cmax [4]: 330 nM; Vd [5]: 2.04 L/kg
O=C(NCc1ccc(S(=O)(=O)C2CCN(C3COC3)CC2)cc1)N1Cc2ccncc2C1 | 0.1 ×10⁻⁶ cm/s | –

The next lines start with results.

Papp A→B at 10 µM [1] | Compound | also measured
0.5 ×10⁻⁶ cm/s | Nc1ccc(S(=O)(=O)c2ccc(CNC(=O)N3Cc4ccncc4C3)cc2)cn1 | –
4.1 ×10⁻⁶ cm/s | CC(C)n1cc(S(=O)(=O)c2ccc(CNC(=O)N3Cc4ccncc4C3)cc2)cn1 | –
0.1 ×10⁻⁶ cm/s | O=C(NCc1ccc(S(=O)(=O)C2CCN(C3CCOCC3)CC2)cc1)N1Cc2ccncc2C1 | –

— ChEMBL document CHEMBL2417549, “Identification of 2,3-dihydro-1H-pyrrolo[3,4-c]pyridine-derived ureas as potent inhibitors of human nicotinamide phosphoribosyltransferase (NAMPT)” (Bioorg Med Chem Lett, 2013)
